TCR CD3 inh – human TCR-CD3 binding inhibition | hit rate 0.37% among 360,000 | TAMRA-labeled TCR probe fluorescence, biochemical | inhibition, % at 9.4 µM; in the data active = inhibition above about 19%;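 note: recombinant mutant TCR 2C K166C tagged with TAMRA read by polarization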
HTRA1 inhibitor – blocks human HTRA1 serine peptidase; Q92743; recombinant HTRA1, FP-rhodamine activity-based probe, fluorescence polarization; inhibition, % at 5.96 µM; hit rate 0.5% among 340,000; in the data active = inhibition above about 36%
SIAE primary – inhibitors of human sialic acid acetylesterase SIAE; inhibition, % at 9.66 µM; Q9HAT2; hit rate 0.69% among 370,000; SIAE FP-Rh probe binding, fluorescence polarization;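 active = inhibition above a cutoff: mean of compounds within the control limits plus 3 SD of those, cut at about 17% in these data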
Target sequence (Q9HAT2 whole entry, looked up): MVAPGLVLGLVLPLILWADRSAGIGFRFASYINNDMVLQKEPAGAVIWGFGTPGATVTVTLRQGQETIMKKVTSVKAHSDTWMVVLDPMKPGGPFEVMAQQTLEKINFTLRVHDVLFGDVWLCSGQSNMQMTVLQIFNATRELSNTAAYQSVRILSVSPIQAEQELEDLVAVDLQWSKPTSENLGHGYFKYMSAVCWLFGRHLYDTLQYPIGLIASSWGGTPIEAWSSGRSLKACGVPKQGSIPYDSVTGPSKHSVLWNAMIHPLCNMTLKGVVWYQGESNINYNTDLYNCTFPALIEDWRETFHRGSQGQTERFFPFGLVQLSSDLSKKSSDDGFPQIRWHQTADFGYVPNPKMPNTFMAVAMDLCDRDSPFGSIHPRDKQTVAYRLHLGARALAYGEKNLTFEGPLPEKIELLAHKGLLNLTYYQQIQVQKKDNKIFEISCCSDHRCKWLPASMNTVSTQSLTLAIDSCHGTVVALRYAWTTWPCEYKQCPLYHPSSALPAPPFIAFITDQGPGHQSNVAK
rCAG RNA binder – r(CAG) repeat RNA binding; TO-PRO-1 dye displacement fluorescence; inhibition, % at 3 µM; hit rate 1.3% among 370,000;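 active = inhibition above the plate cutoff, the mean of all test compounds on that plate plus 3 SD, cut at about 35% in these data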;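 note: higher means more dye released from RNA so lower well fluorescence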
ABHD4 inh – ABHD4 (mouse) inhibition, primary FP screen; hit rate 0.54% among 370,000; inhibition, % at 8.92 µM; purified mABHD4, FP-Rh probe fluorescence polarization; Q8VD66;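 active = inhibition exceeding the mean over every tested compound plus 3 SD, cut at about 30% in these data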
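assay system = mABHD4 protein | compound dosing = single nominal dose of 8.92 µM, 0.89% DMSO final | read-out basis = percent inhibition of probe binding, normalized to plate controls | schedule = Enzyme–compound pre-incubation 45 min, then probe 60 min, both 25 °C | detection = fluorescence polarization, excitation 525 nm, emission 598 nm, BODIPY TMR filters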
PRMT1 inh – inhibitors of human PRMT1. inhibition, % at 2.79 µM. Q99873. hit rate 1.3% among 370,000. recombinant PRMT1, activity-based probe fluorescence polarization. AID 652257;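 active = inhibition above about 21% made by adding two undisclosed values, limit read from the data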
SIAE inh conf – human SIAE inhibition, confirmation. shares compounds with SIAE primary. SIAE FP-Rh activity-based probe, fluorescence polarization. inhibition, % at 9.66 µM. hit rate 13% among 2,300. AID 1117263;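 active = mean inhibition of the replicates above the hit cutoff set in the primary screen, cut at about 17% in these data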;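 note: inhibitors lower polarization as more probe stays unbound to SIAE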
Hits are given with their value; i = inactive; nt = not tested or not shown; + = active, no number. Sampled rows, rich in hits. Any-hit rate of the full collection: about 3.5%.

SMILES | TCR CD3 inh | HTRA1 inhibitor | SIAE primary | rCAG RNA binder | ABHD4 inh | PRMT1 inh | SIAE inh conf
COc1ccc(CC(=O)Nc2sc3c(c2C(N)=O)CCCC3)cc1 | i | i | i | i | i | i | nt
CN(C(=O)c1cccc(N2C(=O)C3C4C=CC(C4)C3C2=O)c1)C1CCCCC1 (stereo not drawn) | i | i | 19 | i | i | i | i
CCc1ccc(NC(=O)C(C)OC(=O)c2cc(=O)[nH]c3ccc(S(=O)(=O)Nc4ccc(F)cc4)cc23)cc1 (stereo not drawn) | i | i | i | i | i | i | nt
CCOc1ccccc1NC(=O)N1CCc2ccccc2C1 | i | i | 18 | i | i | i | i
C/C=C(/C)C(=O)Nc1cccc(C2=NOC3(C2)C[C@H](C(N)=O)N(C(=O)Cc2ccc([N+](=O)[O-])cc2)C3)c1 (stereo partly drawn) | i | i | i | i | i | i | nt
Cc1ccc(NC(=O)C2C3C=CC(O3)C2C(=O)O)cc1C (stereo not drawn) | i | i | i | i | i | i | nt
COc1ccc(CNC(=O)CCNC(=O)N2CC(=O)Nc3ccccc32)cc1 | i | i | + | i | i | i | i
CCOC(=O)c1sc(Nc2nc3ccc(OC)cc3s2)cc1C | i | i | 34 | i | i | i | i
CC(=O)c1c(C)[nH]c(C(=O)Nc2ccccc2C)c1C | nt | nt | i | nt | i | i | nt
Cc1nc2c(o1)CCc1ccccc1C2O (stereo not drawn) | i | i | 40.5 | i | i | i | i
CN1C2=N[C@H](c3ccc(Br)cc3)CC(=O)N2/C(=C\c2ccccc2)[C@@H]1c1ccccc1 | nt | nt | i | nt | i | i | nt
COc1cccc(Nc2nc3ccc(OC)cc3s2)c1 | i | i | 20 | i | i | i | i
COC(=O)[C@@]1(Cc2ccc(F)cc2)[C@H]2c3cc(C(=O)N4CCCC4)n(Cc4ccc(C)c(F)c4F)c3C[C@H]2CN1C(=O)c1ccccc1 | i | nt | i | i | i | i | nt
CCOc1ccc(CNc2ccc3c(c2)ncn3C)cc1 | i | i | i | i | i | i | nt
COc1cccc(N2CCN(CC(=O)NCc3ccco3)CC2)c1 | nt | nt | i | i | i | i | nt
Oc1c(C(Nc2cccc(C(F)(F)F)c2)c2cccnc2)ccc2cccnc12 (stereo not drawn) | i | i | i | i | i | i | nt
COC(=O)[C@]12C[C@H](CC(=O)NCc3ccc(C)o3)C(=O)N(Cc3cccc4ccccc34)C1=C[C@H](C(C)C)O[C@@H]2C1CC1 | nt | nt | i | i | i | i | nt
CN(C)c1ccc(C(CNS(=O)(=O)c2ccc(F)c(F)c2)c2c[nH]c3ccccc23)cc1 (stereo not drawn) | i | i | 27 | i | i | i | i
CCOC(=O)N1CCC(NC(=O)C2CCN(C(=O)N3CC(C)Oc4ccccc43)CC2)CC1 (stereo not drawn) | i | i | 20 | i | i | i | i
CC#CCCCC(=O)Nc1ccccc1C(=O)O | i | i | 19 | i | i | i | i
COc1ccc(S(=O)(=O)N2CCCCCC2)cc1C(=O)N1CCN(c2ccccc2O)CC1 | i | i | 19.5 | i | i | i | i
O=c1c2cc3cccnc3nc2ncn1CCc1c[nH]c2ccccc12 | nt | nt | i | i | i | i | nt
COc1ccc(-c2cc(C(=O)OCC(=O)c3c(N)n(C)c(=O)n(C)c3=O)c3ccccc3n2)cc1 | i | i | i | i | i | i | nt
O=C(CSc1nc2ccccc2c(=O)[nH]1)NC1CCCCC1 | nt | nt | i | nt | i | i | nt
C#CCCN([C@@H](CC(C)C)C(=O)OC)S(=O)(=O)c1ccccc1Br | nt | nt | i | i | i | i | nt
SMILES | TCR CD3 inh | HTRA1 inhibitor | SIAE primary | rCAG RNA binder | ABHD4 inh | PRMT1 inh | SIAE inh conf
C=CCN1C(=O)[C@@H](CC(=O)NCc2cccc(C(F)(F)F)c2)[C@]2(C(=O)OC)CCCCC=C12 | nt | nt | i | i | i | i | nt
O=C(Nc1ccc(F)cc1)OCc1cn(Cc2c(F)cccc2F)nn1 | nt | nt | i | i | i | i | nt
COc1ccc(NC(=O)Nc2cccs2)cn1 | i | i | 18 | i | i | i | i
Nc1ccc(N=Nc2ccccc2)cc1[N+](=O)[O-] | i | i | 18.3 | i | i | i | i
CC(NC(=O)c1ccccc1)C(=O)N/N=C/c1ccco1 (stereo not drawn) | i | i | 17.8 | i | i | i | i
C=CCc1cccc(CNc2nc3ccccc3n2CCC)c1O | i | i | 19.4 | i | i | i | i

Screening results as filed in PubChem BioAssay.
